These results are taken from ChEMBL document CHEMBL4261600 (Eur J Med Chem, 2018).

Data set [1] relates to Receptor-type tyrosine-protein kinase FLT3 (Homo sapiens), P36888 [R834Q]. Nature of the data set: Binding affinity to human partial length FLT3 R834Q mutant (V592 to Y969 residues) expressed in mammalian expression system assessed as remaining unbound target protein level at 1000 nM by Kinomescan method relative to control. In outline:
(§1)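 KINOMEscan competition-binding profiling across the panel of 468 kinases and mutants, with inhibitor tested at 1 μM. Binding is expressed as percent of control, with DMSO as the reference control.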

For data set [2], the target named is Activin receptor type-2A (Homo sapiens) (UniProt P27037). Nature of the data set: Binding affinity to wild-type human ACVR2A (V171 to T499 residues) expressed in bacterial expression system assessed as remaining unbound target protein level at 1000 nM by Kinomescan method relative to control. In outline: (§2)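 Single-point competition binding screen across a panel of 468 kinases and mutants, with the inhibitor at 1 μM. Binding is read out as percent of a DMSO control, and targets below 1 percent control were classed as strong binders.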
Activin receptor type-2A (Homo sapiens), sequence (P27037 whole entry, the tested form may be a part): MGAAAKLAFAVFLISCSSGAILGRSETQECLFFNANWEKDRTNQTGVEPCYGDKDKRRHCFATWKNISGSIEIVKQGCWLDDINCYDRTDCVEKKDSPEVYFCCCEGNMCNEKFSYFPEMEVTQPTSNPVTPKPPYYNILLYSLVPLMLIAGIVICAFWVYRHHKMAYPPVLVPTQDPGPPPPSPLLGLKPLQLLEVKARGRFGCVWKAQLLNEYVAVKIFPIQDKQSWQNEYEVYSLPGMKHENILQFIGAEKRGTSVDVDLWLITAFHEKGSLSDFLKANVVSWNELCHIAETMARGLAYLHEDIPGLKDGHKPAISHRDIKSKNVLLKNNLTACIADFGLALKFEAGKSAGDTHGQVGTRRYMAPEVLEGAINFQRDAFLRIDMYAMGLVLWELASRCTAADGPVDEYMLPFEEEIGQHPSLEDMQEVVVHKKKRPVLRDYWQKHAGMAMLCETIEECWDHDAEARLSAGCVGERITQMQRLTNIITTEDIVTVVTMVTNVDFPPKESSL

The target of data set [3] is Wee1-like protein kinase (Homo sapiens) (UniProt P30291). In words: Binding affinity to wild-type human partial length WEE1 (M291 to K575 residues) expressed in bacterial expression system assessed as remaining unbound target protein level at 1000 nM by Kinomescan method relative to control.
Wee1-like protein kinase (Homo sapiens), sequence (P30291 whole entry, looked up, the tested form may be a part): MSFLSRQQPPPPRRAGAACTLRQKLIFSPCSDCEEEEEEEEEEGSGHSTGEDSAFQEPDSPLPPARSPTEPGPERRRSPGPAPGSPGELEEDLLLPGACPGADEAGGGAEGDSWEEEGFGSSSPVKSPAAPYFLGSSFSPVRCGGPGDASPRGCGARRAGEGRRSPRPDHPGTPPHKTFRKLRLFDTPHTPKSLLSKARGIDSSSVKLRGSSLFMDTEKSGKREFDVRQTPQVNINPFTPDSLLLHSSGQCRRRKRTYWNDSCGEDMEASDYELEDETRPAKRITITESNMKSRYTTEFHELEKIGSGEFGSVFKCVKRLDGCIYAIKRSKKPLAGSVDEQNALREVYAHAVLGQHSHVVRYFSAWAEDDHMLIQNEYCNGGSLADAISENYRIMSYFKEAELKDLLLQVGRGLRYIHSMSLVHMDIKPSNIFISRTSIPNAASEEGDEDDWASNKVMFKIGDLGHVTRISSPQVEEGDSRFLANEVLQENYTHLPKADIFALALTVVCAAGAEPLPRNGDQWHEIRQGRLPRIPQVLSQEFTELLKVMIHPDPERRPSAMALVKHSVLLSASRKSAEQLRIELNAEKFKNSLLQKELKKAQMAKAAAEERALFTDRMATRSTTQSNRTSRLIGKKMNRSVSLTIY
In data set [4] the test system is Tyrosine-protein kinase ABL1 (Homo sapiens), P00519 [Y253F]. In words: Binding affinity to human phosphorylated ABL1 Y253F mutant (S229 to K512 residues) expressed in mammalian expression system assessed as remaining unbound target protein level at 1000 nM by Kinomescan method relative to control. The gist of the method:
as §2

The target of data set [5] is Interferon-induced, double-stranded RNA-activated protein kinase (Homo sapiens) (UniProt P19525). Nature of the data set: Binding affinity to wild-type human partial length PRKR (F247 to C551 residues) expressed in bacterial expression system assessed as remaining unbound target protein level at 1000 nM by Kinomescan method relative to control.
Interferon-induced, double-stranded RNA-activated protein kinase (Homo sapiens), sequence (P19525 whole entry, the tested form may be a part): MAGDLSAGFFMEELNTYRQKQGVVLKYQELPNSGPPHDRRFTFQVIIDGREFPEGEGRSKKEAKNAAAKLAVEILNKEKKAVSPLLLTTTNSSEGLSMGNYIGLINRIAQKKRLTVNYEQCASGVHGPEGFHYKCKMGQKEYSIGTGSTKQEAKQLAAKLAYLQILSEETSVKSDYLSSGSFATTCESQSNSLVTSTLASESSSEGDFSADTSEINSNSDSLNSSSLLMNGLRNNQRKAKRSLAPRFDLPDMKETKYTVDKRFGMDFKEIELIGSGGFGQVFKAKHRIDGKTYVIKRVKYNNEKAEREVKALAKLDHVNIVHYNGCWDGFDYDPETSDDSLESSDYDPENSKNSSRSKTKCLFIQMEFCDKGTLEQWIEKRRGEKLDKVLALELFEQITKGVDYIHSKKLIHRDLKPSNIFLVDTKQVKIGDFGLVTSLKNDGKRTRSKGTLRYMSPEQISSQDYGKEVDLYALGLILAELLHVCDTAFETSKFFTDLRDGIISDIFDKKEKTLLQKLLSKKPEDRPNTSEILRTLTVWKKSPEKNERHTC
The target of data set [6] is Serine/threonine-protein kinase Nek3 (Homo sapiens) (UniProt P51956). Nature of the data set: Binding affinity to wild-type human full length NEK3 (M1 to R506 residues) expressed in mammalian expression system assessed as remaining unbound target protein level at 1000 nM by Kinomescan method relative to control. The gist of the method:
as §2

Data set [7] concerns the target Mitogen-activated protein kinase kinase kinase 11 (Homo sapiens) (UniProt Q16584). In words: Binding affinity to wild-type human partial length MLK3 (I77 to W399 residues) expressed in bacterial expression system assessed as remaining unbound target protein level at 1000 nM by Kinomescan method relative to control.
For data set [8], the system named is Epidermal growth factor receptor (Homo sapiens), P00533 [L858R,T790M]. Nature of the data set: Binding affinity to human partial length EGFR L858R/T790M double mutant (R669 to V1011 residues) expressed in mammalian expression system assessed as remaining unbound target protein level at 1000 nM by Kinomescan method relative to control. In outline:
as §1

The target in data set [9] is Serine/threonine-protein kinase 32A (Homo sapiens) (UniProt Q8WU08). In words: Binding affinity to wild-type human full length YANK1 (M1 to L396 residues) expressed in mammalian expression system assessed as remaining unbound target protein level at 1000 nM by Kinomescan method relative to control. The gist of the method:
(§3)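 Profiled in a KINOMEscan binding panel with the inhibitor at a single concentration of 1 μM. Binding to each kinase was read out as percent of control, relative to a DMSO control. Strong binders were defined as those with a percent control value below 1.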

Data set [10] has as its target Bone morphogenetic protein receptor type-2 (Homo sapiens) (UniProt Q13873). In words: Binding affinity to wild-type human partial length BMPR2 (R179 to Q526 residues) expressed in mammalian expression system assessed as remaining unbound target protein level at 1000 nM by Kinomescan method relative to control. The gist of the method: as §3
Data set [11] addresses Serine/threonine-protein kinase 3 (Homo sapiens) (UniProt Q13188). In words: Binding affinity to wild-type human partial length MST2 (D17 to E318 residues) expressed in bacterial expression system assessed as remaining unbound target protein level at 1000 nM by Kinomescan method relative to control. In outline:
(§4)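 KINOMEscan binding panel of 468 kinases/mutants. Inhibitor was tested at a single concentration of 1 μM. Binding is reported as percent of control, defined relative to a DMSO control.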

Data set [12] is described as follows: MRT (0 to infinity) in beagle dog at 2 mg/kg, iv by LC-MS/MS analysis. The data set is classed as ADME, organism-based, Canis lupus familiaris. The note with it: in vivo.
Data set [13] concerns the target Serine/threonine-protein kinase ICK (Homo sapiens) (UniProt Q9UPZ9). Nature of the data set: Binding affinity to wild-type human partial length ICK (M1 to P314 residues) expressed in mammalian expression system assessed as remaining unbound target protein level at 1000 nM by Kinomescan method relative to control. The gist of the method: as §4
Data set [14] deals with Cyclin-dependent kinase 5 (Homo sapiens) (UniProt Q00535). In words: Binding affinity to wild-type human full length CDK5 (M1 to P292 residues) expressed in bacterial expression system assessed as remaining unbound target protein level at 1000 nM by Kinomescan method relative to control. In outline: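 KINOMEscan competitive binding profile at 1 μM inhibitor. Remaining target binding reported as percent of DMSO control.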

For data set [15], the target named is Myosin light chain kinase family member 4 (Homo sapiens) (UniProt Q86YV6). Nature of the data set: Binding affinity to wild-type human partial length MYLK4 (V79 to S380 residues) expressed in bacterial expression system assessed as remaining unbound target protein level at 1000 nM by Kinomescan method relative to control. The gist of the method:
as §4

Data set [16] has as its system Receptor-type tyrosine-protein kinase FLT3 (Homo sapiens), P36888 [D835Y]. Nature of the data set: Binding affinity to human partial length FLT3 D835Y mutant (Q580 to Y969 residues) expressed in bacterial expression system assessed as remaining unbound target protein level at 1000 nM by Kinomescan method relative to control. The gist of the method: as §1
For data set [17], the target named is Mitogen-activated protein kinase 13 (Homo sapiens) (UniProt O15264). In words: Binding affinity to wild-type human full length p38-delta (M1 to L365 residues) expressed in bacterial expression system assessed as remaining unbound target protein level at 1000 nM by Kinomescan method relative to control. In outline: as §3
Data set [18] addresses Cyclin-dependent kinase 14/Cyclin-Y (Homo sapiens, UniProt O94921). In words: Inhibition of recombinant GST-tagged human full length CDK14/cyclin Y (2 to end residues). It is filed as protein-complex assay.
Data set [19] deals with Hepatocyte growth factor receptor (Homo sapiens), P08581 [M1250T]. In words: Binding affinity to human partial length MET M1250T mutant (D1010 to S1367 residues) expressed in bacterial expression system assessed as remaining unbound target protein level at 1000 nM by Kinomescan method relative to control. The gist of the method: as §1
Another data set has as its target CDK8/Cyclin C (Homo sapiens, UniProt P49336). Nature of the data set: Inhibition of recombinant full length His-tagged human CDK8/CyclinC expressed in baculovirus expression system.
In another data set the test system is MV4-11. Nature of the data set: Antitumor activity against human MV4-11 cells xenografted in nu/nu mouse assessed as tumor growth inhibition at 20 to 30 mg/kg, po administered via gavage for 21 days measured on day 21 post last dose. The data set is classed as functional, organism-based. In outline: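 Female nu/nu mice, five weeks old, implanted subcutaneously in the right flank with 5 million MV4-11 cells in PBS/Matrigel 1:1. Daily oral gavage in 0.5% methylcellulose/0.4% Tween80 started at tumor volume 200–400 mm³, 10, 20 or 30 mg/kg/day or vehicle, 5 mice per group. Tumor volume (W²×L)/2 and body weight measured daily; mean ± SEM.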
On the technique in general: In xenograft studies the graft and the host belong to different species.

Each structure is given as a SMILES string. The source made the active and inactive calls. Bounds are passed on as bounds.

Myosin light chain kinase family member 4 (Homo sapiens), sequence (Q86YV6 whole entry, the tested form may be a part): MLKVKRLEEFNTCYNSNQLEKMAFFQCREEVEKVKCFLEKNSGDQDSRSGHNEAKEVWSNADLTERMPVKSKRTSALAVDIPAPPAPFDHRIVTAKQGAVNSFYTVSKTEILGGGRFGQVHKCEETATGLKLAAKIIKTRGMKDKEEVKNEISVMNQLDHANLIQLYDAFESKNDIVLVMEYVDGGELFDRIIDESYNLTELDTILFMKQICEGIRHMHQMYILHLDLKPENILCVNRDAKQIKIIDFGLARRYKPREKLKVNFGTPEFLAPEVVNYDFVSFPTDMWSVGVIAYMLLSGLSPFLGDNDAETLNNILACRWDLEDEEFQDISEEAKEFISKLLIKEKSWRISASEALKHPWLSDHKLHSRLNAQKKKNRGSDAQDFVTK
Serine/threonine-protein kinase ICK (Homo sapiens), sequence (Q9UPZ9 whole entry, the tested form may be a part): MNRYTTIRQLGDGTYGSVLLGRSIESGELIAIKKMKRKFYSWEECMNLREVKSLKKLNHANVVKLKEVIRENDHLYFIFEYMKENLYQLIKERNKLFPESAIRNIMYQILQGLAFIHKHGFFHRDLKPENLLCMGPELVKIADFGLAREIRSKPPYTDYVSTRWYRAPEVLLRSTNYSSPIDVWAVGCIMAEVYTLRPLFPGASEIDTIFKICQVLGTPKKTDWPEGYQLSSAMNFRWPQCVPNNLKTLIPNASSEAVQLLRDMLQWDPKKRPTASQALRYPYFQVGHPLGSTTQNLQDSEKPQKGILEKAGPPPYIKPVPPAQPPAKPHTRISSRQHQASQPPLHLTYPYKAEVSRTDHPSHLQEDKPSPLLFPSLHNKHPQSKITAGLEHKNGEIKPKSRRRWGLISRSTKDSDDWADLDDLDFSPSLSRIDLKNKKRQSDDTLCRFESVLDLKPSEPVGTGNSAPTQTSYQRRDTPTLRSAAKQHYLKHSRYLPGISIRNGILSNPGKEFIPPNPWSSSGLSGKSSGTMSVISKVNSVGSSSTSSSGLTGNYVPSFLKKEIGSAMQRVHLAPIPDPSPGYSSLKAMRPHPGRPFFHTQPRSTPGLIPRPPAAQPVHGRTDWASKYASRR
CDK8/Cyclin C, sequence (P49336 whole entry): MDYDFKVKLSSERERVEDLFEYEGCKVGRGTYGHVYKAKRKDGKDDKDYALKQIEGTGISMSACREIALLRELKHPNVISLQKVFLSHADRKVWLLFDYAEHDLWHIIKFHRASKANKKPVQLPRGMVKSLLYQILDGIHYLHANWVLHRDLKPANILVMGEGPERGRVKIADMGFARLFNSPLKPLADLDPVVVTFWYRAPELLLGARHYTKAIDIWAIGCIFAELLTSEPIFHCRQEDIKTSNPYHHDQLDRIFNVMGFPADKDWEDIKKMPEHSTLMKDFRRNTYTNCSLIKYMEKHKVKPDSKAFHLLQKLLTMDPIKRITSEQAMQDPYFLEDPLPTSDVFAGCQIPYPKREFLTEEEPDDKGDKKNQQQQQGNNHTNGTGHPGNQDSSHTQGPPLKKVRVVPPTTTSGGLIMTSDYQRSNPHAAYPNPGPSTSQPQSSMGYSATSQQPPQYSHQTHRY
CDK8/Cyclin C, sequence (P24863 whole entry, further chain): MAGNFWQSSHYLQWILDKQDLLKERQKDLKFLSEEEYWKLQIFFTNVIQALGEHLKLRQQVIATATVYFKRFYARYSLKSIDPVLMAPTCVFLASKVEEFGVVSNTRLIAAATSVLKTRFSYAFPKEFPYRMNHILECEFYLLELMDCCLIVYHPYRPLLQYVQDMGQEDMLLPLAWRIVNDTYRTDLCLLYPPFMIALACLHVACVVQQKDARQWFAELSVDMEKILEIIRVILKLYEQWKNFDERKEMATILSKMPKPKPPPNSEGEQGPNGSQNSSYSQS
Bone morphogenetic protein receptor type-2 (Homo sapiens), sequence (Q13873 whole entry, the tested form may be a part): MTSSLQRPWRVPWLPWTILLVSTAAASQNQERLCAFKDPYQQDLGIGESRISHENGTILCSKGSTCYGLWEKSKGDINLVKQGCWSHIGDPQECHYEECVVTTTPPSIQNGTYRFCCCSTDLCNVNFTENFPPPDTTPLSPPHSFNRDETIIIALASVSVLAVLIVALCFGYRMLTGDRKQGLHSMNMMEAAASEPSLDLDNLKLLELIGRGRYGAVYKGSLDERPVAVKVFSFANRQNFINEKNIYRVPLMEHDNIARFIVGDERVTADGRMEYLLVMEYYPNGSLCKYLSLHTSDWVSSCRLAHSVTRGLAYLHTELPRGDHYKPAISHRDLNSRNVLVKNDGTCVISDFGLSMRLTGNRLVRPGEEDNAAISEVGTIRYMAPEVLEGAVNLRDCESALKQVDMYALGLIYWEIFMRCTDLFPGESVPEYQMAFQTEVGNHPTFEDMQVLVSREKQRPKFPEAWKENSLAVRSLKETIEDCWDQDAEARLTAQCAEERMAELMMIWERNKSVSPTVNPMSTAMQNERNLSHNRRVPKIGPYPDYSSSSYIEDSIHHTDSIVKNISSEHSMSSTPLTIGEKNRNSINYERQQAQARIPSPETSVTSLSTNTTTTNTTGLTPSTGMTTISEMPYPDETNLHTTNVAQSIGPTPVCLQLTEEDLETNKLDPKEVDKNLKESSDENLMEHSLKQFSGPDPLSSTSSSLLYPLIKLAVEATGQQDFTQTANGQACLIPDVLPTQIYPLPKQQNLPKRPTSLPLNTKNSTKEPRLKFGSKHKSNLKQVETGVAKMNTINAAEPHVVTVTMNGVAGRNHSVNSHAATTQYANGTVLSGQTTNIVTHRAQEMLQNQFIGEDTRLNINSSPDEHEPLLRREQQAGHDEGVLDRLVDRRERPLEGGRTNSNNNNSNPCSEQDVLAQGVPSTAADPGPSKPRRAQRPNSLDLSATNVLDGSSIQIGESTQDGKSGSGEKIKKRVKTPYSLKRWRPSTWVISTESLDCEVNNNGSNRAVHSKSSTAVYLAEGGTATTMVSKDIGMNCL
Serine/threonine-protein kinase 3 (Homo sapiens), sequence (Q13188 whole entry, the tested form may be a part): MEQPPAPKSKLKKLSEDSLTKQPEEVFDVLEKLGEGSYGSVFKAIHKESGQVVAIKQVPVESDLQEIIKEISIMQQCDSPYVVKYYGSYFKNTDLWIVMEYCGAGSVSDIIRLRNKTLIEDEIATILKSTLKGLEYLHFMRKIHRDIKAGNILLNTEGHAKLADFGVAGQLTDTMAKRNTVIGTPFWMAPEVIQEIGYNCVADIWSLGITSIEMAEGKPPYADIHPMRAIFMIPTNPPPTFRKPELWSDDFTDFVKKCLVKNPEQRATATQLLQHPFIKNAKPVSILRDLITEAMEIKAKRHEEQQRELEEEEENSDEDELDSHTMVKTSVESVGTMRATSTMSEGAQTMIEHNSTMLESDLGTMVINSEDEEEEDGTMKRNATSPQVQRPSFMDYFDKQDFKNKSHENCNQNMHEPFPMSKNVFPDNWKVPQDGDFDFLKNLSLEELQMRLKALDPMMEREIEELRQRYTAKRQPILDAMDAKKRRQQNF

The term MRT inf denotes the average time that molecules of a dose stay in the body. By IC50 is commonly meant the concentration that inhibits the measured activity by half. As to `COCCN[C@H]1CC[C@H](Nc2cc(-c3csc(NCC4(C#N)CCOCC4)n3)c(Cl)cn2)CC1`, the Activity in data set [1] was determined as 100%; in data set [2] it was 100%; in [3], 94%; in [4], 87%; in [5], 98%; in [6] it was 100%. The Activity was 85% in data set [7]; 100% in data set [8]; 100% in [9]; 100% in data set [10]; 69% in data set [11]; 40% in data set [13]. The Activity stood at 94% in data set [14]; 94% in data set [15]; 100% in data set [16]; 100% in data set [17]; 100% in data set [19]. This compound gave an MRT inf in data set [12] of 20.4 h. Besides, the IC50 in data set [18] was 1.68 µM; at CDK8/Cyclin C, > 10 µM. In the data set on MV4-11, the TGI entry is “Active”.
